TAAR1 antagonist: antagonists of human TAAR1; inhibition, % at 3 µM; AID 624466; hit rate 1.5% among 360,000; CHO RD-HGA16 TAAR1, Fluo-8 calcium fluorescence, antagonist;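 active means inhibition above a per-plate cutoff, the mean inhibition of test compounds on that plate plus 3 SD, cut at about 49% in these data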;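 further: 0% = DMSO plus EC80 beta-PEA response and 100% = DMSO alone without agonist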
Target sequence (Q96RJ0 whole entry, looked up): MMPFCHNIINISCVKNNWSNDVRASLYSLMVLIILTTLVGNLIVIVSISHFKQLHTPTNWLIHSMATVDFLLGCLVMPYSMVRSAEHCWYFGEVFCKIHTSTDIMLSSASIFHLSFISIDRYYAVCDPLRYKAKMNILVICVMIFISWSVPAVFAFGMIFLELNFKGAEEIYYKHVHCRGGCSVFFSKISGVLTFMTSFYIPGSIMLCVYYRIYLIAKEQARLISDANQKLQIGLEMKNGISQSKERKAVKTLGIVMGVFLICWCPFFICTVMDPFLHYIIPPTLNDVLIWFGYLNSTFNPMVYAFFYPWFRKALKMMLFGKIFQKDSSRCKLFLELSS
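Test system – hTAAR1-expressing CHO RD-HGA16 cells, Gα16-coupled · Reagent – β-PEA at EC80 concentration, post-compound challenge · Compound dosing – 3 µM, single point · Timing – 140 s kinetic read after compound, 140 s after agonist · Detection – Fluo-8 intracellular calcium dye fluorescence, real-time kinetic reads · Control set – DMSO and EC80 PEA controls · Repeats – n of 1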
MC4R barr agon: activates human MC4R beta-arrestin recruitment; activation, % at 8.9 µM; P32245; U2OS MC4R beta-arrestin complementation, luminescence; percent of melanotan II response, DMSO zero; AID 540308; hit rate 0.98% among 360,000;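 active means activation above a per-plate cutoff, the mean activation of sample wells on that plate plus 3 SD, cut at about 8% in these data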
Target sequence (P32245 whole entry, looked up): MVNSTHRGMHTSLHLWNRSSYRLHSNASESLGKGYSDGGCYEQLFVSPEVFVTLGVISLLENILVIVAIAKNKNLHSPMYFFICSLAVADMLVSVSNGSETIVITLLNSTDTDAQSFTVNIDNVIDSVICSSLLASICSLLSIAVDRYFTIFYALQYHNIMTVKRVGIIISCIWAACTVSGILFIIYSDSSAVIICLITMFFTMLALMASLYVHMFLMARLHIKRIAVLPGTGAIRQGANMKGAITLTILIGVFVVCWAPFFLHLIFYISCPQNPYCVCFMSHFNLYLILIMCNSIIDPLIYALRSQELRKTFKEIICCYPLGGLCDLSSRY
TAAR1 ag: human TAAR1 agonism; AID 624467; activation, % at 3 µM; hit rate 0.99% among 360,000; CHO RD-HGA16 TAAR1, Fluo-8 calcium fluorescence; vehicle wells 0%, saturating PEA agonist 100%;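 active means activation above the mean activation of all test compounds in the run plus 3 SD, cut at about 38% in these data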
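Assay system: CHO-derived RD-HGA16 cells with stable Gα16 and human TAAR1; timing: 17-24 h seeding, 75 min 37 °C dye, 30 min RT; read-out: % activation from peak over basal fluorescence ratio, DMSO-to-PEA scaled; measured by: kinetic Fluo-8 calcium fluorescence; benchmarks: low control DMSO, high control PEA (EC100); doses: 3 µM single concentration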
m5-HT2A agonist: mouse HTR2A agonism via beta-arrestin recruitment; P35363; CHO-K1 mHTR2A beta-arrestin complementation, luminescence; percent of 30 µM serotonin response; activation, % at 7.6 µM; hit rate 0.66% among 360,000; AID 624169;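 active means activation above a run cutoff, the mean activation of all tested compounds plus 3 SD, cut at about 14% in these data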;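 further: 0% = plate median of compound wells and 100% = 30 µM serotonin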
MC4R antag cAMP: blocks human MC4R cAMP signaling | inhibition, % at 6.5 µM | AID 540295 | P32245 | hit rate 0.48% among 360,000 | MC4R-expressing cells, MTII-stimulated cAMP, LANCE TR-FRET;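 active means inhibition above its plate's cutoff, the mean of tested wells on that plate plus 3 SD, cut at about 29% in these data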;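 further: 0% = Melanotan II alone and 100% = Melanotan II plus saturating MCL0020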
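Test system: U2OS cells stably expressing human melanocortin 4 receptor (MC4R); also added: Melanotan II challenge; compound: 6.5 µM single dose; timing: 30-min compound preincubation, 1-h Melanotan II challenge, 1-h detection, room temperature; signal: Eu-cAMP/anti-cAMP TR-FRET, emission 671 nm; repeats: one well per compound, no replicates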
B2AR ag: agonists of human beta-2 adrenergic receptor inducing internalization. P07550. response, % (test concentration not listed). hit rate 0.43% among 340,000. Am2.2-beta2AR cells, FAP receptor internalization, flow cytometry;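 active means response above a set limit, near 3 SD of response in nonfluorescent compounds, cut at about 42% in these data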
TAAR1 ag conf: human TAAR1 agonism, confirmed. shares compounds with TAAR1 ag. CHO RD-HGA16 TAAR1, Fluo-8 calcium fluorescence; scaled: DMSO 0%, maximal phenethylamine 100%. activation, % at 3 µM. hit rate 82% among 2,400;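 active means activation above a cutoff set at the run's mean compound activation plus 3 SD, cut at about 39% in these data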
Ga16 nonsel ag: counter-screen for TAAR1 agonists: nonselective agonists in parental cells | shares compounds with TAAR1 ag | CHO-Ga16 parental, Fluo-8 calcium fluorescence; normalized to maximal ATP response, DMSO zero | activation, % at 3 µM | hit rate 50% among 2,400;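 active means activation above the run cutoff, the mean activation over all tested wells plus 3 SD, cut at about 12% in these data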;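 further: 0% = DMSO wells and 100% = maximal ATP response on the peak over basal ratio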
TAAR1 desensitize: TAAR1 response desensitization, agonist counter-screen; hit rate 46% among 2,400; CHO RD-HGA16 hTAAR1, Fluo-8 calcium, beta-PEA response inhibition; shares compounds with TAAR1 ag; AID 651951; inhibition, % at 3 µM;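 active means inhibition above the run cutoff, the mean inhibition of all test compounds plus 3 SD, cut at about 49% in these data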;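 further: beta-PEA stimulus applied at its EC80; loss of beta-PEA calcium signal after compound pretreatment read as receptor desensitization; 0% = DMSO with beta-PEA at EC80 and 100% = DMSO alone without agonist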
Ga16 antag count: nonselective Ga16 antagonism, counter-screen; shares compounds with TAAR1 ag; CHO-Ga16 ATP-induced calcium, Fluo-8 fluorescence; inhibition, % at 3 µM; hit rate 39% among 2,400; AID 651952;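 active means inhibition above the plate's mean compound inhibition plus 3 SD, computed per plate, cut at about 22% in these data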;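 further: 0% = EC80 ATP with DMSO and 100% = DMSO wells without ATP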
* hit, by the source's call; i = inactive; / = no result shown. Most compounds without a hit are left out; they make up all but 4.3% or so of the library.

SMILES	TAAR1 antagonist	MC4R barr agon	TAAR1 ag	m5-HT2A agonist	MC4R antag cAMP	B2AR ag	TAAR1 ag conf	Ga16 nonsel ag	TAAR1 desensitize	Ga16 antag count
O=C(O)COc1ccc(Br)cc1/C=N\Nc1ccccn1	/	-2	/	6	4	17	/	/	/	/
Cc1ccccc1NC(=S)NCCc1ccccc1	-13	0	49*	2	10	5	82*	2	39	3
O=C(N[C@@H](Cc1cccnc1)C(=O)N1CCC[C@H]1C(=O)NCCc1ccccc1Cl)c1cccs1	48	/	48*	/	/	/	82*	4	84*	4
CC1CN(C(NC(=O)C(C)(C)C)C(Cl)(Cl)Cl)CC(C)O1 (configuration not stated)	19	-2	65*	-3	5	-4	85*	3	30	-2
CCN(CCCNC(=O)Cn1ncc2c([nH]c3ccc(C)cc32)c1=O)Cc1ccccc1	-34	-3	1	-3	10	5	/	/	/	/
CCOC(=O)C1=NN(C(=O)c2ccc(OC)cc2)C(O)(c2ccc(Cl)cc2)C1 (configuration not stated)	11	-5	65*	2	-7	26	80*	64*	41	30*
OC(c1ccccc1)(c1ccccc1)C1CCN(CCCOc2ccc(C(F)(F)F)cc2)CC1	38	/	43*	/	/	/	9	19*	17	38*
Brc1ccccc1C1Cc2nnccc2CN1 (configuration not stated)	5	/	1	/	/	/	/	/	/	/
O=[N+]([O-])c1ccc(-c2cnc(SC(c3ccccc3)c3ccccc3)[nH]2)cc1	38	6	0	-5	17	-5	/	/	/	/
CCCCNC(=O)n1c(SC)nc2ccccc21	6	0	1	-1	8	-11	/	/	/	/
NC(=Nc1ccc(Br)cc1)c1ccccc1	40	-1	50*	2	1	1	55*	27*	49	18
CCCOc1ccc(C(=O)NNC(=S)NC(=O)c2cc(-c3ccc(Cl)cc3)nc3ccccc23)cc1	85*	-11	62*	1	-7	10	105*	78*	103*	94*
COc1ccc(C)cc1-n1c(SCC(=O)NC2CC2)nc2ccccc2c1=O	2	-2	2	1	7	-8	/	/	/	/
Cc1cc(/C=N/Nc2ncnc(N)c2[N+](=O)[O-])c(C)n1-c1ccccc1	11	-4	73*	-3	-2	11	120*	49*	83*	16
Cc1ccc(N2CCN(S(=O)(=O)c3ccc(Cl)s3)CC2C)cc1 (configuration not stated)	6	0	3	3	-3	0	/	/	/	/
O=C(CNC(=O)N1CC(=O)Nc2ccccc21)NCCc1ccc(Cl)cc1	-12	-1	9	-7	9	-7	/	/	/	/
CC(C)c1ccc(NC(=O)Nc2nc(C(N)C3CCCCC3)cs2)cc1 (configuration not stated)	6	-2	55*	1	14	/	42*	29*	33	46*
CCCC1(c2ccccc2)NC(=O)N(CC(=O)c2[nH]c(C)c(C(=O)OCC)c2C)C1=O (configuration not stated)	43	-2	78*	2	8	5	52*	16*	55*	29*
COc1ccc2nc(SC(C)C(=O)NCC(=O)Nc3ccc(F)c(F)c3F)[nH]c2c1 (configuration not stated)	-24	-2	-1	-4	1	-8	/	/	/	/
COc1ccc2ccccc2c1-c1sc(Nc2ccccc2)n[n+]1-c1ccc(F)cc1	-12	12*	64*	-12	-4	27	52*	25*	46	37*
Cc1ccc(C)c(N2CCN(C(=O)CCc3nc(-c4ccccc4C)no3)CC2)c1	14	2	0	-4	17	-4	/	/	/	/
CCN(CC)S(=O)(=O)c1ccc(C(=O)NCCSc2c[nH]c3ccccc23)cc1	86*	-1	55*	-4	11	2	1	3	16	17
COc1cccc(S(=O)(=O)N(C)C[C@H]2OCc3cnnn3CCCC(=O)N([C@H](C)CO)C[C@H]2C)c1	-6	2	0	6	4	/	/	/	/	/
COCC(C)N1C(=O)Cc2c1nc(N)c1c(N)nc(N3CCN(c4ccccc4F)CC3)c(C#N)c21 (configuration not stated)	49*	1	52*	-6	6	17	49*	25*	63*	45*
CCOC(=O)c1ccc(S(=O)(=O)N2CCN(C(=O)c3ccccn3)CC2)cc1	-11	-1	1	1	6	5	/	/	/	/
SMILES	TAAR1 antagonist	MC4R barr agon	TAAR1 ag	m5-HT2A agonist	MC4R antag cAMP	B2AR ag	TAAR1 ag conf	Ga16 nonsel ag	TAAR1 desensitize	Ga16 antag count
COC(=O)CCC[C@H](C)[C@@H](NS(=O)(=O)c1ccc(C)cc1)C(C)(C)C	-16	/	-2	/	/	/	/	/	/	/
CC(C)CCOc1ccc(C(=O)NCC(c2ccco2)N(C)C)cc1 (configuration not stated)	-16	-1	-2	4	0	-12	/	/	/	/
COc1ccc(C(c2nnnn2CCc2ccccc2)N2CCN(C3CCCC3)CC2)cc1OC (configuration not stated)	7	1	51*	-8	15	4	78*	4	27	3
CC(=O)c1c(C)[nH]c(C(=O)OCc2nnc(-c3ccc([N+](=O)[O-])cc3)o2)c1C	20	0	48*	2	3	1	5	7	18	14
CC(=O)Nc1sc(/C(C#N)=C/c2ccc(Cl)c(Cl)c2)nc1-c1ccc(C)cc1	81*	-3	68*	4	5	i	42*	56*	76*	67*
CC1OC2CC(=O)OC2C2=C1C(=O)c1c(O)cccc1C2=O (configuration not stated)	58*	-3	64*	-16	-12	/	69*	41*	71*	62*
